“And” between values parts separate entries of the source, which are not always exact repeats. Identical values can stand only once. Like-named read-outs stand apart in the source and are kept apart here.
What was measured:
VGLUT [1] = conditions: ref [25], cited from earlier work
VGLUT [2] = assay: Vesicular glutamate uptake into synaptic vesicles; assay type: biochemical, rat
[3] = molecular target: T1, vesicular GABA transporter (Bos taurus, UniProt G3N354); assay: Vesicular GABA uptake into synaptic vesicles; assay type: biochemical, bovine; conditions: concentrations up to 50 μM
T1 sequence (G3N354 1-526): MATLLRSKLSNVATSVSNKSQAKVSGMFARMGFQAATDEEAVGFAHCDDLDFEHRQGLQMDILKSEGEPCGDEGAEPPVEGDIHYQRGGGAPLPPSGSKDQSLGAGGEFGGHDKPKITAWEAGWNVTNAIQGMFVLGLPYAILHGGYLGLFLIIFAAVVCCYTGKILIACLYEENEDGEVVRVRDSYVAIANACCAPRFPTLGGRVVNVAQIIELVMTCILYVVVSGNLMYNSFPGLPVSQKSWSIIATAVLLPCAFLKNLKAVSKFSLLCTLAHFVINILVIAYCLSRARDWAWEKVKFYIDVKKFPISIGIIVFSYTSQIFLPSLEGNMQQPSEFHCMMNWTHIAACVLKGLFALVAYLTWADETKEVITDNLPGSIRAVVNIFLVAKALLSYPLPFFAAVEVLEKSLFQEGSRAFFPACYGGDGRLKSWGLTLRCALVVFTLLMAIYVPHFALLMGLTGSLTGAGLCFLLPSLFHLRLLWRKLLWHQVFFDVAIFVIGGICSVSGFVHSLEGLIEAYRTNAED
Method in brief: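 Crude calf cerebral cortex synaptic vesicles in 20 mM K-Hepes pH 7.4, 4 mM MgSO4, 4 mM KCl, 0.25 M sucrose. Pre-incubated 10 min at 30 °C with varied test compound concentrations. Then 2 mM ATP plus 50 μM [3H]GABA for 10 min. Filtered and washed with 0.15 M KCl.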

VGLUT [4] = assay: Kinetics of vesicular glutamate uptake with Brilliant Yellow; assay type: biochemical, rat; conditions: competitive with glutamate; 0, 40, 60 and 80 nM Brilliant Yellow; n=3
[5] = test system: plasma membrane glutamate transporter; assay: Na+-dependent synaptosomal glutamate uptake; assay type: biochemical, rat; conditions: for Glutamate uptake / %Control: 50 μM test agent; for Glutamate uptake: Na+-dependent [3H]glutamate uptake into synaptosomes; for %Control: synaptosomal glutamate uptake
Method in brief: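 Rat cerebrum synaptosomes (100 μg protein) were incubated 10 min at 37 °C in Krebs solution with 1 μM [3H]glutamate (5 Ci/mmol), ± 50 μM test agent. Na+-dependent uptake was NaCl minus choline chloride values, in dpm and % of control.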

[6] = Table 1, rat brain synaptic vesicles, 50 μM [3H]glutamate ± ATP, 10-min incubation
[7] = Table 3, Brilliant Yellow analogs, vesicular glutamate uptake

For `Cc1cc(-c2ccc(/N=N/c3c(S(=O)(=O)O)cc4cc(S(=O)(=O)O)cc(N)c4c3O)c(C)c2)ccc1/N=N/c1c(S(=O)(=O)O)cc2cc(S(=O)(=O)O)cc(N)c2c1O` [Trypan Blue], which IC50 (VGLUT [1]; [26]) is on record?
Its IC50 is 49 nM.

What about the Ki (VGLUT [1]) of the same molecule?
Its Ki is about 50 nM.

Which IC50 (VGLUT [2]; [6]) does the source give for `O=S(=O)(O)c1ccc2c(N=Nc3cccc4ccccc34)c(O)c(S(=O)(=O)O)cc2c1` [Bordeau R] here?
The IC50 was 6500 nM.

For `O=C(Nc1ccc(C=Cc2ccc(NC(=O)c3ccccc3)cc2S(=O)(=O)O)c(S(=O)(=O)O)c1)c1ccccc1` [4,4’-dibenzamidostilbene-2,2’-disulfonate], which IC50 (VGLUT [2]; [7]) is on record?
The IC50 was 2000 nM.

With `O=C([O-])C1=NN(c2ccc(S(=O)(=O)[O-])cc2)C(=O)C1N=Nc1ccc(S(=O)(=O)[O-])cc1.[Na+].[Na+].[Na+]` (centres unmarked) [Tartrazine] as the molecule, how does the “Inhibitory activity on vesicular glutamate uptake” value (VGLUT [2]) read?
The value was “rather inactive”.

And the IC50 (VGLUT [2]; [6])?
The IC50 was over 50000 nM.

Which IC50 (VGLUT [2]; [7]) does the source give for `O=[N+]([O-])c1ccc(C=Cc2ccc([N+](=O)[O-])cc2S(=O)(=O)O)c(S(=O)(=O)O)c1` [4,4’-Dinitrostilbene-2,2’-disulfonate, 4,4’-dinitrostilbene-2,2’-disulfonate] here?
Its IC50 is 1690 ± 110 nM.

With `O=S(=O)(O)c1cc(NS(=O)(=O)c2ccccc2)ccc1C=Cc1ccc(NS(=O)(=O)c2ccccc2)cc1S(=O)(=O)O` [4,4’-diphenylsulfonamidostilbene-2,2’-disulfonate] as the molecule, how does the IC50 (VGLUT [2]; [7]) read?
The IC50 was over 50000 nM.

With `CCOc1ccc(N=Nc2ccc(/C=C/c3ccc(N=Nc4ccc(OCC)cc4)cc3S(=O)(=O)O)c(S(=O)(=O)O)c2)cc1` [Chrysophenine] as the molecule, how does the IC50 (VGLUT [2]; [7]) read?
Its IC50 is 266 ± 70 nM.

What does the source list for `O=S(=O)([O-])c1cc(N=Nc2ccc(O)cc2)ccc1/C=C/c1ccc(N=Nc2ccc(O)cc2)cc1S(=O)(=O)[O-].[Na+].[Na+]` [Brilliant Yellow]?
Effect on vesicular GABA uptake [3]: affected neither; Ki (VGLUT [4]): 12 nM and 12.5 nM; IC50 (VGLUT [2]; [6]): 44 ± 7 nM; IC50 (VGLUT [2]; [7]): 44 ± 6 nM; Inhibition of vesicular glutamate uptake (VGLUT [2]; at 0.3 μM): 80%; Glutamate uptake [5]: 279,032 dpm; %Control [5]: 112%; Effect on synaptosomal glutamate uptake ([5]; concentrations up to 50 μM): affected neither

Which IC50 (VGLUT [2]; [7]) does the source give for `Nc1ccc(C=Cc2ccc(N)cc2S(=O)(=O)O)c(S(=O)(=O)O)c1` [4,4-Diaminostilbene-2,2’-disulfonate, 4,4’-diaminostilbene-2,2’-disulfonate] here?
The IC50 was over 50000 nM.

Which IC50 (VGLUT [2]; [6]) does the source give for `O=S(=O)(O)c1cc(S(=O)(=O)O)c2c(N=Nc3ccc(N=Nc4ccccc4)cc3)c(O)ccc2c1` [Brilliant Crocein MOO] here?
Its IC50 is 7700 nM.

Which IC50 (VGLUT [2]; [6]) does the source give for Nitrazine Yellow here?
The IC50 was 4400 nM.

Which IC50 (VGLUT [2]; [6]) does the source give for `COc1cc(N=Nc2c(C)cc(C)cc2S(=O)(=O)[O-])c(C)cc1N=Nc1c(S(=O)(=O)[O-])cc2cc(Nc3ccccc3)ccc2c1O.[Na+].[Na+]` [Direct Violet 51] here?
Its IC50 is 148 ± 31 nM.

And the Glutamate uptake [5]?
The Glutamate uptake was 258,020 dpm.

What about the “%Control” value [5] of the same molecule?
Its value is 104%.

For `CC(=O)Nc1ccc(C=Cc2ccc(NC(C)=O)cc2S(=O)(=O)O)c(S(=O)(=O)O)c1` [4,4-Diacetamidostilbene-2,2’-disulfonate, 4,4’-diacetamidostilbene-2,2’-disulfonate], which IC50 (VGLUT [2]; [7]) is on record?
Its IC50 is over 50000 nM.

With Sulforhodamine as the molecule, how does the “Inhibitory activity on vesicular glutamate uptake” value (VGLUT [2]) read?
Its value is “rather inactive”.

And the IC50 (VGLUT [2]; [6])?
The IC50 was over 50000 nM.

— paper PMC4025951 (Neurochemical research, 2013)
